MT stabilize HCS: microtubule stabilizers in HeLa cells; HeLa tubulin immunostaining HCS, 24 h; share of cells brighter than vehicle mean+2SD; % tubulin-high responders, % at 10 µM; 0.83% of 200,000 active; AID 2205;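 active means plate Z-score above 3 for both tubulin-high and condensed-nucleus cell shares, with cell loss under 80%, at 10 µM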;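 further: anti alpha tubulin signal scored within the nucleus-defined area of each cell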
Cl transport mod: modulators of human KCC2 chloride dependent transport; 2.2% of 190,000 active; B-score of Tl+ flux slope (higher = more flux/activation; lower = inhibition) at 10 µM; KCC2 cells, thallium flux FluoZin-2 fluorescence;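 active means thallium flux slope and its plate-corrected score both differing from the plate sample mean at a set confidence after two filtering rounds, in either direction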;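 further: slope of fluorescence scaled to starting intensity during 10 to 20 s after thallium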
ROMK primary: human ROMK K+ channel modulation, primary screen | P48048 | Tet-inducible ROMK, thallium flux fluorescence; actives lie on both sides | B-score at 10 µM | 2% of 130,000 active | AID 1918;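 active means signal ratio slope over the read window, or its plate-corrected B-score, at least 3 SD from the plate mean, either direction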;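 further: B-score of the F/F0 ratio slope over 7 to 12 s after thallium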
Target sequence (P48048 whole entry, looked up): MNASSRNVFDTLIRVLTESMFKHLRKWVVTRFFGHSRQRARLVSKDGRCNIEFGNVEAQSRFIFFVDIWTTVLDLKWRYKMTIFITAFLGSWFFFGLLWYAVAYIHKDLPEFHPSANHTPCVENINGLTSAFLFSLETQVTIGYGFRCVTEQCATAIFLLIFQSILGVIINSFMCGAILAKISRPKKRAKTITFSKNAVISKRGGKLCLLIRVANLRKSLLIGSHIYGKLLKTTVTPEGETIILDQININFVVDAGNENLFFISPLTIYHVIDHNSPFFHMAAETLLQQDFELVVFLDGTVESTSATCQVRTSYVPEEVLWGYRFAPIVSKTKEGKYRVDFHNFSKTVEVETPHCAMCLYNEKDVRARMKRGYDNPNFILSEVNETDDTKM
DTT redox prof: compounds producing H2O2 with reducing agent – biochemical, NIH compound library profiling, artefact control for MLSCN library redox annotation, primary screen. DTT-dependent redox cycling H2O2, phenol red/HRP absorbance; 100% = 100 µM peroxide control, 0% = buffer. activation, % at 10 µM. 0.03% of 200,000 active. AID 878;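 active means activation of at least 50% relative to the plate's high and low controls in the primary single-dose screen; inactive means activation below 50%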;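 further: compound incubated with DTT at 0.8 mM final as the reducing agent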
b-catenin transl: alters nuclear translocation of beta-catenin in HeLa cells. immunofluorescence imaging. nuclear translocation activity, % at 5 µM. 0.3% of 190,000 active;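 active means nuclear translocation activity above 50% at 5 µM, with a well cell count of 50 or more; inconclusive means wells under 50 cells across six images, flagged as toxic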;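 further: per-cell ratio of nuclear to cytoplasmic median beta-catenin stain intensity; plate controls were DMSO negative control for no effect and GSK-3 inhibitor IX positive control for full effect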
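Test system: HeLa cells, endogenous beta-catenin; Compound: single 5 µM dose plus 0.02–20 µM confirmation series; Times: compound exposure 24 h at 37°C; Signal: fluorescence imaging of beta-catenin antibody stain plus DAPI; Read-out: % activation, nuclear-to-cytoplasmic median beta-catenin signal ratio per cell.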
ROMK retest: human ROMK channel modulation, retest confirmation; shares compounds with ROMK primary; ROMK thallium flux, fluorescence ratio; active compounds read low; normalized thallium flux (F/F0 slope) at 10 µM; 54% of 3,000 active;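 active means Flux at 10 µM at least 3 SD below or above vehicle control mean in one or both replicates; inconclusive means no clear call, values can overlap the other calls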
The depositor's hits bear a star; ? = inconclusive; nt = no result shown. Only some compounds are listed: those with a hit (about 3.7% of all), similar ones and a draw of the others.

SMILES	MT stabilize HCS	Cl transport mod	ROMK primary	DTT redox prof	b-catenin transl	ROMK retest
COc1cc2ncnc(NCc3ccccc3C)c2cc1OC	1.4	-0.958	nt	2.3	-0.1	?
O=C(NCCN1CCCCCC1)C1CCCN1S(=O)(=O)c1cccc2nsnc12 (stereo not drawn)	nt	0.248	-0.256	nt	0.3	nt
CN(C)CCCN=C(NO)c1ccc(Cl)cc1Cl	nt	0.412	0.169	nt	-0.2	nt
COCCN(C(=O)CNC(=O)c1cccs1)C(C(=O)NC(C)(C)C)c1ccccc1 (stereo not drawn)	2.6	-1.19	0.0311	-0.4	0.2	nt
O=C(CSc1ncnc2nc[nH]c12)c1ccccc1	3.2	0.557	nt	1.5	2.4	nt
Cc1ccc([N+](=O)[O-])c(OCCn2cnc3ccccc32)c1	5.7	0.757	-2.96*	-0.8	-0.6	?
O=C(/C=C/c1cccnc1)c1ccc(NC(=O)c2cccc(Br)c2)cc1	3.6	-0.00297	-0.38	-0.3	10.7	nt
Cc1ccc(-n2c(C)cc(/C=c3/sc4nc5ccccc5n4c3=O)c2C)cc1	1.0	0.453	0.731	0.8	-4.5	nt
CCCc1ccc(O)c(N=Cc2cc(Br)cc(OCC)c2O)c1	4.1	-0.793	-2.23	0.7	0.1	0.0781
COc1cc2c(cc1OC)CN(c1nc(CN3CCCCC3)nc3sc4c(c13)CCCC4)CC2	2.8	0.481	-2.58*	nt	nt	0.064*
O=C(NCc1ccccc1C(F)(F)F)C1CC(c2cc(C(F)(F)F)cc(C(F)(F)F)c2)=NO1 (stereo not drawn)	nt	0.0137	nt	nt	0.1	nt
COc1cc(C2C(C#N)=C(N)Oc3cc4c(cc32)OCO4)cc(OC)c1OC (stereo not drawn)	9.5	-0.811	4.71*	-0.1	50.9*	0.0832
O=C(COc1ccccc1-c1ccccc1)NNC(=O)NC1CCCCC1	5.6	-0.525	-0.447	-1.1	0.7	nt
CCSC(C)CC1CC(=O)CC(=O)C1 (stereo not drawn)	3.5	0.0291	0.259	0.1	-7.1	nt
O=C(CCNC(=O)c1ccccc1Cl)Nc1cc(S(=O)(=O)N2CCOCC2)ccc1N1CCCC1	nt	-0.147	nt	nt	-0.9	nt
CC(C)(C)C(=O)Cn1c(=N)n(Cc2ccccc2)c2ccccc21	2.7	1.38	nt	-0.6	-1.9	0.0472*
CCOC(=O)c1c(CSC(=N)N)n(-c2ccccc2)c2cc(Br)c(OC(C)=O)cc12	nt	-0.00336	nt	nt	1.7	0.058*
CC1CCN(CCCNC(=O)c2ccc(Cn3c(=S)[nH]c4ccc(Br)cc4c3=O)cc2)CC1	1.3	-0.869	-2.18	-0.8	-0.1	nt
CC1CCCN(c2ccc(C(=O)Nc3cccnc3)cc2[N+](=O)[O-])C1 (stereo not drawn)	4.5	-0.966	0.33	-2.2	-0.4	nt
O=C(Nc1ccccc1Cl)C1CCN(Cc2cnn(-c3ccccc3)c2-n2cccc2)CC1	1.4	nt	-3.19*	0.1	nt	0.0545*
O=C(Cn1ncc(Cl)c(Cl)c1=O)N1CCc2ccccc21	2.0	nt	-3.35*	-1.2	-1.7	?
O=C(N/N=C/C=C/c1ccccc1)c1ccc(Br)cc1	0.8	0.245	-0.515	0.1	nt	nt
CC(C)(C)C(=O)Nc1nc2c(s1)CN(Cc1ccccc1)CC2	2.2	0.000747	-0.182	0.0	-0.8	nt
C/C(CC(=O)Nc1ccc(Cl)cc1)=N\NC(=O)C(=O)N1CCCCC1	2.3	2.08	-0.281	0.0	-2.4	nt
COc1ccc(C(=O)NNC(=S)Nc2ccccc2)cc1	4.5	0.268	-0.0818	-1.7	-0.3	nt
SMILES	MT stabilize HCS	Cl transport mod	ROMK primary	DTT redox prof	b-catenin transl	ROMK retest
CCN(CC)CC(O)COc1ccccc1C(=O)CCc1ccccc1 (stereo not drawn)	2.8	nt	-0.904	-1.7	-0.1	nt
O=C(NCCO)C1CCN(S(=O)(=O)c2ccc(F)cc2)CC1	4.1	nt	-6.89*	-4.1	-2.3	0.0735
CCCOc1ccc(Oc2cc(C)nc(SC)n2)nn1	3.6	1.25	nt	2.6	-1.3	nt
CCOc1ccc(-n2c(SCC(=O)Nc3cc(C)on3)nnc2-c2c[nH]c3ccccc23)cc1	1.7	0.039	4.3*	0.2	nt	0.0733
S=c1[nH]nc(-c2ccncc2)n1CC1CCCO1 (stereo not drawn)	2.6	0.277	nt	0.7	-0.4	nt
Cc1onc(-c2ccccc2Cl)c1C(=O)NC(=S)NCCc1ccccc1	3.1	1.6	-1.67	-0.3	3.3	nt
Cc1ccc2cc(CN(Cc3ccccc3)Cc3nnnn3C3CCCC3)c(=O)[nH]c2c1	7.1	nt	-3.03*	-0.8	0.3	0.0606*
O=C1c2cccnc2C(Nc2ccccc2Br)N1Cc1ccco1 (stereo not drawn)	3.9	-0.523	nt	0.6	-0.1	nt
O=[N+]([O-])c1cc(CN(CCO)CCO)ccc1O	nt	nt	nt	nt	-1.6	nt
COc1cccc(CC2(CO)CCCN(Cc3cc4ccccc4[nH]3)C2)c1 (stereo not drawn)	3.4	0.0787	-0.992	8.7	-2.0	nt
COc1cc(C)ccc1OCCOCCOc1ccc([N+](=O)[O-])cc1	2.9	-1.34	-1.7*	-0.6	-0.4	0.0711
COc1ccc(-n2cc(C(=O)c3cc(Cl)ccc3O)cc(C#N)c2=O)cc1	2.6	-0.0259	2.69*	-1.1	-0.9	0.0753
COc1cc(CNCCCN2CCOCC2)cc(Br)c1OCc1ccc(Cl)cc1	3.8	0.0583	-3.81*	-1.4	21.8	?
Cc1ccc(NC(=O)N2CCCCC2)cc1[N+](=O)[O-]	nt	nt	nt	nt	-5.3	nt
CC(C)CCn1c(=O)c2ccccc2n2c(CN3CCOCC3)nnc12	1.7	0.303	-0.153	-0.1	-1.1	nt
CCOc1ncccc1C(=O)N1CCN(C(=O)c2ccccc2)CC1	2.6	nt	-0.14	5.0	0.1	nt
Cn1cccc1CC(=O)NNC(=S)Nc1ccc(Cl)cc1Cl	2.7	-0.482	-0.53	0.3	-0.5	nt
O=C(C1CCN(Cc2ccc(F)cc2)CC1)N(CCc1ccccc1)Cc1ccccc1	5.3	-1.13	-3.45*	3.2	-2.0	0.0462*
Cc1ccc(S(=O)(=O)N2CCCN(c3nc4cc(C)ccc4cc3C#N)CC2)cc1	3.8	0.151	nt	1.0	-1.1	0.0741
COc1cc(C)c(Cl)cc1S(=O)(=O)NC1CC(C)(C)NC(C)(C)C1	1.6	0.495	-6.41*	0.7	2.0	0.052*
CCn1c(=O)c2c3c(sc2n2c(=S)[nH]nc12)CCC3	1.3	0.353	2.34*	0.0	nt	0.0787
O=C(NC(=S)Nc1cccc(NC(=O)c2ccccc2)c1)c1cccc([N+](=O)[O-])c1	2.3	0.659	1.25	0.2	1.1	nt
C1CN(c2nc3nonc3nc2N2C[C@H]3CC[C@H]2C3)CCS1	2.1	1.41	1.4*	-1.8	0.5	0.0746
COc1cc(C2C(C#N)=C(N)Oc3cc(N(C)C)ccc32)cc2c1OCO2 (stereo not drawn)	14.1*	-0.762	nt	0.4	79.7*	0.0576*
Cc1ccc(C2C3CSCC=C3C(C#N)=C(N)C2(C#N)C#N)cc1 (stereo not drawn)	3.5	-0.191	-0.262	-0.7	-0.1	nt
